What was measured:
[1] = biological target: Fibroblast growth factor receptor 1 (Homo sapiens, UniProt P11362); assay: Inhibition of recombinant human N-terminal GST-tagged FGFR1 (456 to 765 residues) expressed in baculovirus infected Sf21 insect cells at 1000 nM using poly (Glu, Tyr)4:1 as substrate measured after 1 hr by ELISA relative to control
In short: (§1)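 Recombinant kinase was incubated with compound in reaction buffer containing 5 μM ATP, in wells precoated with poly(Glu,Tyr) 4:1, for 1 h at 37 °C. Phosphorylation was detected by ELISA.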

[2] = biological target: Platelet-derived growth factor receptor beta (Homo sapiens) (UniProt P09619); assay: Inhibition of recombinant human N-terminal His6-tagged PDGFRbeta (557 to end residues) expressed in baculovirus infected Sf21 insect cells at 1000 nM using poly (Glu, Tyr)4:1 as substrate measured after 1 hr by ELISA relative to control
Sequence of Platelet-derived growth factor receptor beta (Homo sapiens) (P09619 whole entry): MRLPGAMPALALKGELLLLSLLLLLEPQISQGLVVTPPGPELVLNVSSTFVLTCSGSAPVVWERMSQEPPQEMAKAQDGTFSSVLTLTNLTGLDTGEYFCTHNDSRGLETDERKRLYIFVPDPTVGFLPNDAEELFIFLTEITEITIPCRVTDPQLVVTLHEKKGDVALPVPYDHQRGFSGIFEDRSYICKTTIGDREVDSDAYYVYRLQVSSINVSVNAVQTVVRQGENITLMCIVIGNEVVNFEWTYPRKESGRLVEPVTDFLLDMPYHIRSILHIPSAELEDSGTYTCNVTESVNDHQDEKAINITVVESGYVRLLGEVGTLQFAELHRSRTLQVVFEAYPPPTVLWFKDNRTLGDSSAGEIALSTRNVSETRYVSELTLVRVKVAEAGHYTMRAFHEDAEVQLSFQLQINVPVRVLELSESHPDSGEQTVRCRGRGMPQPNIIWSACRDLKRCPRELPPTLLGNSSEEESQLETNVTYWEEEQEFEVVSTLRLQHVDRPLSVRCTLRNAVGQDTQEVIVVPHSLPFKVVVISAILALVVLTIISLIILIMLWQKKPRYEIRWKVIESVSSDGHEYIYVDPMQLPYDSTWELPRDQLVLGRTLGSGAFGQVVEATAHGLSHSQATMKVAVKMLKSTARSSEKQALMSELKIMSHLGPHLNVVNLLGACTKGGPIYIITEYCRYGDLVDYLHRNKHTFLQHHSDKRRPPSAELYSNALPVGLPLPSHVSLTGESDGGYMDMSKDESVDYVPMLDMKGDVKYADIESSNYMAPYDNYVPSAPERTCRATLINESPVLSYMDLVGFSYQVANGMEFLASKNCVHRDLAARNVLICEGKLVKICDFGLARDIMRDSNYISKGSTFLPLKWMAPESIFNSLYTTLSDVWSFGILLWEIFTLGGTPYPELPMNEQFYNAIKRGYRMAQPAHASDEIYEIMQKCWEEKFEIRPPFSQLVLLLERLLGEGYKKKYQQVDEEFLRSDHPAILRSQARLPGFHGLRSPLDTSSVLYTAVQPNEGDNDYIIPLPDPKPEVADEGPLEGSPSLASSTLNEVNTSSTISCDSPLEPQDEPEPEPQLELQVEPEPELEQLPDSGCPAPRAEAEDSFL
In short: (§2)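 ELISA kinase assay: recombinant kinase added to wells precoated with poly(Glu,Tyr)4:1 and incubated with compound in reaction buffer containing 5 μM ATP, 37 °C for 1 h; wells then washed before antibody detection.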

[3] = biological target: Proto-oncogene tyrosine-protein kinase receptor Ret (Homo sapiens) (UniProt P07949); assay: Inhibition of recombinant human N-terminal GST-tagged RET (658 to end residues) expressed in baculovirus infected Sf21 insect cells at 100 nM using poly (Glu, Tyr)4:1 as substrate measured after 1 hr by ELISA relative to control; in short: as §1
[4] = biological target: Macrophage colony-stimulating factor 1 receptor (Mus musculus) (UniProt P09581); assay: Inhibition of CSF1R in CSF1-stimulated mouse RAW264.7 cells assessed as reduction in AKT phosphorylation preincubated for 6 hrs followed by CSF1 stimulation and measured after 20 mins by Western blot analysis; assay type: cell-based
Sequence of Macrophage colony-stimulating factor 1 receptor (Mus musculus) (P09581 whole entry): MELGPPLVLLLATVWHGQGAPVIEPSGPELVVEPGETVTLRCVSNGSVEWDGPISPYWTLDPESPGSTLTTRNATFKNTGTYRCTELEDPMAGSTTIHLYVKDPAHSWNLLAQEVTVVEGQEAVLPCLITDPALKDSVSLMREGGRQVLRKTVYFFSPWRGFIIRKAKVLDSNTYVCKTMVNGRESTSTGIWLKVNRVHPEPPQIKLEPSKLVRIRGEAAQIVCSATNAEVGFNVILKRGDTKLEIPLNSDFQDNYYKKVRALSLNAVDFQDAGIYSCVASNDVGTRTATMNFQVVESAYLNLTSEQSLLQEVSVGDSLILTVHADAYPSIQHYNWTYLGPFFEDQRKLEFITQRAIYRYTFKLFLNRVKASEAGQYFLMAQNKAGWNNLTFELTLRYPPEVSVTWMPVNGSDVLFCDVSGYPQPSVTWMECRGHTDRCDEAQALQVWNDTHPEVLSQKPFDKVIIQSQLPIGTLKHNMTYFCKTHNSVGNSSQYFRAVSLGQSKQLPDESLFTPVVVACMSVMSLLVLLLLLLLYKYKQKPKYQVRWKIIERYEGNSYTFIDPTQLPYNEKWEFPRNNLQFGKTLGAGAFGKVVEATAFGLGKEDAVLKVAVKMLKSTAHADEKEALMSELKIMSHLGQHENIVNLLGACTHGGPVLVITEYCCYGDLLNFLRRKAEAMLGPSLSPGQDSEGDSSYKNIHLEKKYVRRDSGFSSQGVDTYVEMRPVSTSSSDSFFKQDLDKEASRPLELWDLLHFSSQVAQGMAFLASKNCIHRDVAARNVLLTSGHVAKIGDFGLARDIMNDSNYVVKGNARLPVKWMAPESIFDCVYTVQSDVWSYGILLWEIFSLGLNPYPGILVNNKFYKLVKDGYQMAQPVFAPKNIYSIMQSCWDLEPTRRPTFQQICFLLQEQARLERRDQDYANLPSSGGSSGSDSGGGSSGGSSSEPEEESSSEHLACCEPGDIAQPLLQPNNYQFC
In short: (§3)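 RAW264.7 cells were plated in six-well plates overnight, treated with compound for 6 h, then stimulated with CSF-1 100 ng/mL for 20 min. Lysates were normalized by BCA, run on 10% SDS-PAGE, and blotted with antibodies to phospho-CSF1R (Tyr723), CSF1R, phospho-Akt (Ser473), Akt and actin.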

[5] = biological target: Tyrosine-protein kinase BTK (Homo sapiens) (UniProt Q06187); assay: Inhibition of recombinant human full-length N-terminal His6-tagged BTK expressed in baculovirus infected Sf21 insect cells at 100 nM using poly (Glu, Tyr)4:1 as substrate measured after 1 hr by ELISA relative to control; in short: as §2
c-KIT = c-KIT (Homo sapiens, UniProt P10721); assay: Inhibition of recombinant human N-terminal GST-tagged c-KIT (544 to end residues) expressed in baculovirus infected Sf21 insect cells at 1000 nM using poly (Glu, Tyr)4:1 as substrate measured after 1 hr by ELISA relative to control; details: probe poly (Glu, Tyr)4:1; in short: as §1
[6] = biological target: Vascular endothelial growth factor receptor 1 (Homo sapiens) (UniProt P17948); assay: Inhibition of recombinant human VEGFR1 expressed in Spodoptera frugiperda insect cells at 10 nM using poly (Glu, Tyr)4:1 as substrate measured after 1 hr by ELISA relative to control; in short: as §2
Sequence of Vascular endothelial growth factor receptor 1 (Homo sapiens) (P17948 whole entry): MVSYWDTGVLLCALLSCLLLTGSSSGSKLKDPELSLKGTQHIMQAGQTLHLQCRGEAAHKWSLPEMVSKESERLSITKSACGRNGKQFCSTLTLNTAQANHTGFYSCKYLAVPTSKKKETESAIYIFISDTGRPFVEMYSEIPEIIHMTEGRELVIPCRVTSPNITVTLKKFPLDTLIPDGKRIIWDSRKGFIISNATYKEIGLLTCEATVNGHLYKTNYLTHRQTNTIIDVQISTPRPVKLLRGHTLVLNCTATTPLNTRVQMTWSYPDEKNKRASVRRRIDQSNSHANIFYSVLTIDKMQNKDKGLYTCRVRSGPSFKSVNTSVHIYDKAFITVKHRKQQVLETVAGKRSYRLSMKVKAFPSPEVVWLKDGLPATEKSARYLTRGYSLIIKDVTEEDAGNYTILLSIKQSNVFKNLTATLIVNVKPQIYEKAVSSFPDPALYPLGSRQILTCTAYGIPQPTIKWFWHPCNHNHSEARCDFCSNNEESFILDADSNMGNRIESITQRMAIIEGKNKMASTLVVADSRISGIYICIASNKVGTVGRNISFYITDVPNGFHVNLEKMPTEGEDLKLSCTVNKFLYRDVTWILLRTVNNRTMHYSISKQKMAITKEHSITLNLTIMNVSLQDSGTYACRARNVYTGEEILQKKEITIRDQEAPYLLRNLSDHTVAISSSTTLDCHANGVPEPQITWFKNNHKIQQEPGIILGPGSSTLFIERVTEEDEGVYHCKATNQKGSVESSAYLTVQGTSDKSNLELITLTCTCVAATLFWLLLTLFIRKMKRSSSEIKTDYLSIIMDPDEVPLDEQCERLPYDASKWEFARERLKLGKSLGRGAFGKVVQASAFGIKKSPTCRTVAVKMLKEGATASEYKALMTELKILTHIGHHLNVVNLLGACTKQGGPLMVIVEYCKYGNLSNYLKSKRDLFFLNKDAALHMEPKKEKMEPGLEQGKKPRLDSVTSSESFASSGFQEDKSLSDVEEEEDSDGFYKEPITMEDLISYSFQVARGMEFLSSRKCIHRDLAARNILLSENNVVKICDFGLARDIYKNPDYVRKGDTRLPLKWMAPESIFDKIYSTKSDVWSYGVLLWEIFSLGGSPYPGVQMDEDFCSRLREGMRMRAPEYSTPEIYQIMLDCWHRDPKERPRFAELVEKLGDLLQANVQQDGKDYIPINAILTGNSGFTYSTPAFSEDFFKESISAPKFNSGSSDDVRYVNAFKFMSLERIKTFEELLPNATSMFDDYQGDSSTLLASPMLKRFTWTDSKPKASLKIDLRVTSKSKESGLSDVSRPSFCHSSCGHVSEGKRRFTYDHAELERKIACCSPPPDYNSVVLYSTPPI

[7] = biological target: Platelet-derived growth factor receptor beta (Homo sapiens) (UniProt P09619); assay: Inhibition of recombinant human N-terminal His6-tagged PDGFRbeta (557 to end residues) expressed in baculovirus infected Sf21 insect cells at 10 nM using poly (Glu, Tyr)4:1 as substrate measured after 1 hr by ELISA relative to control; in short: as §2
[8] = AUC (0 to t) in Sprague-Dawley rat at 5 mg/kg, po administered via gavage by LC-MS/MS analysis; assay type: ADME, organism-based; details: in vivo
In short: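 Male SD rats (200 ± 20 g) were fasted 12 h with free access to water, n = 3 per group. One group received 2 mg/kg iv in DMSO/EtOH/PEG300/saline (5/5/40/50). The other received 5 mg/kg by oral gavage in DMSO/HPMC (5/95). Femoral-vein plasma was taken at 15–1440 min, methanol-precipitated with internal standard, and measured by LC–MS/MS. Noncompartmental analysis; AUC by trapezoidal method.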

RAW264.7 = assay: Antiinflammatory activity in mouse RAW264.7 cells assessed as reduction in LPS-induced IL6 release measured after 24 hrs by ELISA; assay type: functional, cell-based; details: RAW264.7, 24 h
In short: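 RAW264.7 cells in DMEM with 10% FBS and 0.125% DMSO were incubated with compound, then primed with LPS 1 μg/mL for 24 h. Supernatant TNF-α and IL-6 measured by mouse ELISA. IC50 from log(inhibitor) versus normalized response nonlinear fit.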

[9] = biological target: Tyrosine-protein kinase ABL1 (Homo sapiens) (UniProt P00519); assay: Inhibition of recombinant human N-terminal His6-tagged Abl (27 to end residues) expressed in baculovirus infected Sf21 insect cells at 100 nM using poly (Glu, Tyr)4:1 as substrate measured after 1 hr by ELISA relative to control; in short: as §1
Sequence of Tyrosine-protein kinase ABL1 (Homo sapiens) (P00519 whole entry, the tested form may be a part): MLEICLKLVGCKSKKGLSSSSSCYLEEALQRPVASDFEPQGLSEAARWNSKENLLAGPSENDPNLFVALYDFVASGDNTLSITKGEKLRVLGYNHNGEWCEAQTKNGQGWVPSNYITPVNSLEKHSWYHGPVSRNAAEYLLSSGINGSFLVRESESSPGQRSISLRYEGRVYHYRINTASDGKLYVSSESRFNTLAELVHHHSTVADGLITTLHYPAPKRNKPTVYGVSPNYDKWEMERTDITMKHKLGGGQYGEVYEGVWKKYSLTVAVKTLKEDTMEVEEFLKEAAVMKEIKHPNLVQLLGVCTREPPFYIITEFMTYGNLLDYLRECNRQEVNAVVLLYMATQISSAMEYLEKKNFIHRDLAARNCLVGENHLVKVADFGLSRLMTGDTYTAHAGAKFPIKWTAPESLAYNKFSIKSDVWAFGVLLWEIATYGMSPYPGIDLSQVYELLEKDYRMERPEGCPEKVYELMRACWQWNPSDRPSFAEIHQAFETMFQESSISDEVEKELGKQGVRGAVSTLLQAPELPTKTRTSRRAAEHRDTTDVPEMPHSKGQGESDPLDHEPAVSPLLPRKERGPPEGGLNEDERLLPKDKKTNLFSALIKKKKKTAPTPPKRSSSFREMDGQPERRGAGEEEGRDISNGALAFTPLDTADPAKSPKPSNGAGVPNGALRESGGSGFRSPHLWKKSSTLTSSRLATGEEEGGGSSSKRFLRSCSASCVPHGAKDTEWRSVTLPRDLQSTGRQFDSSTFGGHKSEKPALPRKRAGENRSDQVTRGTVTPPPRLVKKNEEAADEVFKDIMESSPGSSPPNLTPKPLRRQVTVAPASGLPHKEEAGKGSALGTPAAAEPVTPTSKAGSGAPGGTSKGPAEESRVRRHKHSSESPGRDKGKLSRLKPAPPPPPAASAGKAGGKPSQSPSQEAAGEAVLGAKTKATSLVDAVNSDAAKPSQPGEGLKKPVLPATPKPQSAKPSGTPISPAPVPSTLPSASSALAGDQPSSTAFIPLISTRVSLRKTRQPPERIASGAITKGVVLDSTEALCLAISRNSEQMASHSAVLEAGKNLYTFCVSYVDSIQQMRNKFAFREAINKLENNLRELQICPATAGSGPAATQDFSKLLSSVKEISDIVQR

[10] = biological target: T1, Fibroblast growth factor receptor 4 (Homo sapiens, UniProt P22455); assay: Inhibition of recombinant human N-terminal His6-tagged FGFR4 (442 to 755 residues) expressed in baculovirus infected Sf21 insect cells at 1000 nM using poly (Glu, Tyr)4:1 as substrate measured after 1 hr by ELISA relative to control; in short: as §2
[11] = biological target: Insulin receptor (Homo sapiens) (UniProt P06213); assay: Inhibition of recombinant human N-terminal His6-tagged IR (1005 to 1310 residues) expressed in baculovirus infected Sf21 insect cells at 1000 nM using poly (Glu, Tyr)4:1 as substrate measured after 1 hr by ELISA relative to control; in short: as §2
[12] = biological target: T1, Fibroblast growth factor receptor 4; assay: Inhibition of recombinant human N-terminal His6-tagged FGFR4 (442 to 755 residues) expressed in baculovirus infected Sf21 insect cells using poly (Glu, Tyr)4:1 as substrate measured after 1 hr by ELISA; in short: as §2
[13] = biological target: Activated CDC42 kinase 1 (Homo sapiens) (UniProt Q07912); assay: Inhibition of recombinant human N-terminal GST-tagged ACK1 (1 to 389 residues) expressed in baculovirus infected Sf21 insect cells at 1000 nM using poly (Glu, Tyr)4:1 as substrate measured after 1 hr by ELISA relative to control; in short: as §1
[14] = biological target: Vascular endothelial growth factor receptor 1 (Homo sapiens) (UniProt P17948); assay: Inhibition of recombinant human VEGFR1 expressed in Spodoptera frugiperda insect cells at 100 nM using poly (Glu, Tyr)4:1 as substrate measured after 1 hr by ELISA relative to control; in short: as §2
[15] = biological target: Macrophage colony-stimulating factor 1 receptor (Mus musculus) (UniProt P09581); assay: Inhibition of CSF1R in CSF1-stimulated mouse RAW264.7 cells assessed as reduction in CSF1R phosphorylation preincubated for 6 hrs followed by CSF1 stimulation and measured after 20 mins by Western blot analysis; assay type: cell-based; in short: as §3
FLT3 = FLT3 (Homo sapiens, UniProt P36888); assay: Inhibition of recombinant human N-terminal GST-tagged FLT3 (564 to end residues) expressed in Sf21 insect cells at 1000 nM using poly (Glu, Tyr)4:1 as substrate measured after 1 hr by ELISA relative to control; details: probe poly (Glu, Tyr)4:1; in short: as §1

An inhibition [1] of 0%, an inhibition [2] of 87.9% and an inhibition [3] of 77.6% were found for `Cc1ccc(C(=O)Nc2ccc(Cl)cc2)cc1C#Cc1cc(-c2cnn(C)c2)cnc1N` in this work. For the same compound, the inhibition [4] was “Dose-dependent effect”, the inhibition [5] was 0% and the inhibition at 1 h, 1 µM (c-KIT) was 98.2%. It also gave an inhibition [6] of 36.2%, an inhibition [7] of 14.7% and an AUC(0-t) [8] of 634 ng·h/mL. For the same compound, the IC50 (RAW264.7) was 130 nM, the inhibition [9] was 82.1% and the inhibition [10] was 7.4%. It also gave an inhibition [11] of 0%, an IC50 [12] of over 1000 nM and an inhibition [13] of 30.9%. For the same compound, the inhibition [14] was 78.5%, the inhibition [15] was “Dose-dependent effect” and the inhibition at 1 h, 1 µM (FLT3) was 5.9%.
